The values below come from ChEMBL document CHEMBL1926680, “The de-guanidinylated derivative of peramivir remains a potent inhibitor of influenza neuraminidase” (Bioorg Med Chem Lett, 2011).

The target in assay [1] is Neuraminidase (Influenza A virus (strain A/Brevig Mission/1/1918 H1N1) (Influenza Avirus (strain A/South Carolina/1/1918 H1N1)), UniProt Q9IGQ6). Briefly: Inhibition of Influenza A virus (A/Brevig Mission/1/1918(H1N1)) recombinant soluble neuraminidase using 2'-4(methylumbelliferyl)-alpha-D-N-acetylneuraminic acid substrate by fluorimetric assay. In a few lines: (§1)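 Recombinant soluble neuraminidase (400 ng/mL final) in 50 mM Tris, 5 mM CaCl2, 200 mM NaCl, pH 7.5, was mixed with a range of inhibitor concentrations and 2'-4-methylumbelliferyl substrate (200 µM final, 1.5% total DMSO). Fluorescence (ex 365 nm, em 445 nm) was followed over 5 min, and IC50 was taken from the full dose–response curve.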

Assay [2] deals with Neuraminidase (Influenza A virus (strain A/Brevig Mission/1/1918 H1N1) (Influenza Avirus (strain A/South Carolina/1/1918 H1N1))) (UniProt Q9IGQ6). The assay can be described thus: Inhibition of Influenza A virus (A/Brevig Mission/1/1918(H1N1)) recombinant neuraminidase by dose responsive study. In a few lines: as §1
The target is the same in assay [3]. The assay can be described thus: Competitive inhibition of Influenza A virus (A/Brevig Mission/1/1918(H1N1)) recombinant soluble neuraminidase at 0.7 to 3 nM using 2'-4(methylumbelliferyl)-alpha-D-N-acetylneuraminic acid substrate by fluorimetric based Lineweaver-Burk plot analysis. In a few lines:
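Recombinant soluble neuraminidase (1000 ng/mL stock, 400 ng/mL in well) in 50 mM Tris pH 7.5, 200 mM NaCl, 5 mM CaCl2. The 4-methylumbelliferyl sialic acid substrate working solution was serially diluted in buffer with 4% DMSO. Reaction progress was read by fluorescence (ex 365, em 445 nm) over 10 min across several substrate and inhibitor concentrations. Substrate-only controls were run.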

For assay [4], the system named is Influenza A virus. Briefly: Antiviral activity against NP40-inactivated Influenza A virus (A/Brisbane/59/2007(H1N1)) preincubated with virus for 10 mins by viral hemagglutinination titter assay. Format: functional, organism-based. In a few lines: (§2)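 Inhibitor dilutions were incubated for 10 min at room temperature with 0.2% NP40-inactivated virus, diluted to match the activity of 1000 ng/mL recombinant enzyme stock. The 4-methylumbelliferyl sialic acid substrate was then added in Tris/CaCl2/NaCl buffer, pH 7.5. Neuraminidase activity was read fluorimetrically (ex 365, em 445 nm), and IC50 was taken from the dose–response curve.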

The target of assay [5] is Neuraminidase (Influenza A virus) (UniProt B4URF0). The assay can be described thus: Inhibition of NP40-inactivated Influenza A virus (A/Brisbane/59/2007(H1N1)) neuraminidase after 10 mins by dose responsive study. Summed up: as §2
The target in assay [6] is Neuraminidase (Influenza A virus (strain A/Brevig Mission/1/1918 H1N1) (Influenza Avirus (strain A/South Carolina/1/1918 H1N1))) (UniProt Q9IGQ6). The assay can be described thus: Competitive inhibition of Influenza A virus (A/Brevig Mission/1/1918(H1N1)) recombinant soluble neuraminidase at 0.7 to 3 nM using 2'-4(methylumbelliferyl)-alpha-D-N-acetylneuraminic acid substrate by fluorimetric based Michaelis-Menten equation analysis. Summed up:
(§3)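 For kinetics, substrate working solution was serially diluted in assay buffer (50 mM Tris, 5 mM CaCl2, 200 mM NaCl, pH 7.5) containing 4% DMSO. Recombinant soluble neuraminidase reaction progress was followed fluorimetrically (ex 365, em 445 nm) for 10 min at several substrate and inhibitor concentrations to derive Ki.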

Assay [7] has as its system Influenza A virus. The assay can be described thus: Antiviral activity against NP40-inactivated Influenza A virus (A/Brisbane/59/2007(H1N1)) preincubated with virus for 2 hrs by viral hemagglutinination titter assay. Format: functional, organism-based. Summed up:
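The virus assay used 0.2% NP40-inactivated virus, diluted to match the activity of 1000 ng/mL recombinant enzyme stock, with inhibitor preincubation lengthened to 2 h at room temperature before the 4-methylumbelliferyl substrate was added. Reaction was in pH 7.5 Tris/CaCl2/NaCl buffer, with fluorescence read at ex 365/em 445 nm. IC50 came from dose–response.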

In assay [8] the target is Neuraminidase (Influenza A virus (strain A/Brevig Mission/1/1918 H1N1) (Influenza Avirus (strain A/South Carolina/1/1918 H1N1))) (UniProt Q9IGQ6). Briefly: Competitive inhibition of Influenza A virus (A/Brevig Mission/1/1918(H1N1)) recombinant soluble neuraminidase at 3.75 to 15 nM using 2'-4(methylumbelliferyl)-alpha-D-N-acetylneuraminic acid substrate by fluorimetric based Lineweaver-Burk plot analysis. In a few lines:
as §3

Assay [9] has the same target. Briefly: Competitive inhibition of Influenza A virus (A/Brevig Mission/1/1918(H1N1)) recombinant soluble neuraminidase at 3.75 to 15 nM using 2'-4(methylumbelliferyl)-alpha-D-N-acetylneuraminic acid substrate by fluorimetric based Michaelis-Menten equation analysis. Summed up:
as §3

The target of assay [10] is Neuraminidase (Influenza A virus, UniProt B4URF0). Briefly: Inhibition of influenza A virus neuraminidase.

The term IC50 denotes the concentration needed to halve the response being measured. As a reminder, the Ki is a measure of affinity in units of concentration, obtained from inhibition or displacement.

Activity calls are given as the source filed them. No cut-off for these calls is given here.

Chain of Neuraminidase (Influenza A virus (strain A/Brevig Mission/1/1918 H1N1) (Influenza Avirus (strain A/South Carolina/1/1918 H1N1)), UniProt Q9IGQ6) (Q9IGQ6 whole entry): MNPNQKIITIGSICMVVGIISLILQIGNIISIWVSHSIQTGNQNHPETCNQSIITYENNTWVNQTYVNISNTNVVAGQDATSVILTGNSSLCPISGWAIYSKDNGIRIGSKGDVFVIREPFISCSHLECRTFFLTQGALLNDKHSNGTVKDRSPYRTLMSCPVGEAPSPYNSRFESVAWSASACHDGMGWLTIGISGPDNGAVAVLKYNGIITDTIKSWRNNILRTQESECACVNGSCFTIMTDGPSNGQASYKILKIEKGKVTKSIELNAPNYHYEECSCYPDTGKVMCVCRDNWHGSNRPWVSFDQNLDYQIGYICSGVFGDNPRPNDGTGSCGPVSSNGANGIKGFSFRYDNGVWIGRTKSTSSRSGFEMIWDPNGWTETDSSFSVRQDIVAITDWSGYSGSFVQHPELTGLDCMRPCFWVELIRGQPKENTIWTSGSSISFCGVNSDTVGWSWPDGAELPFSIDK
Chain of Neuraminidase (Influenza A virus (strain A/Brevig Mission/1/1918 H1N1) (Influenza Avirus (strain A/South Carolina/1/1918 H1N1))) (Q9IGQ6 whole entry): as above
Chain of Neuraminidase (B4URF0 whole entry): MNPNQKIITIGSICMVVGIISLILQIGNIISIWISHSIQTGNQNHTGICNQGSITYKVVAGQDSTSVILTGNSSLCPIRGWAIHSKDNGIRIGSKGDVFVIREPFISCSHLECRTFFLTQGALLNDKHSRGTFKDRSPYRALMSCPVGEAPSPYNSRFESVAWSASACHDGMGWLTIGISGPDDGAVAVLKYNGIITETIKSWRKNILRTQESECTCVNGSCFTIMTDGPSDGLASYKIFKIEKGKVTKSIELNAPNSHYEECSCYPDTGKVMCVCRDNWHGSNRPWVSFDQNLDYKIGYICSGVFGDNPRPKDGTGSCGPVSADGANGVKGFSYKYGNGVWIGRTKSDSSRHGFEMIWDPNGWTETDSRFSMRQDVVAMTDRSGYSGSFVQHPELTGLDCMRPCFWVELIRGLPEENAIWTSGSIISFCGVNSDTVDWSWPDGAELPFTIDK
Chain of Neuraminidase (Influenza A virus) (B4URF0 as listed by the source): as the sequence (B4URF0 whole entry) above

On to `N=C(N)N[C@H]1CC[C@@](O)(C(=O)O)C1`, for which the half-inhibitory concentration (IC50) in assay [1] was 4000 µM.
Turning to `CCC(CC)[C@H](NC(C)=O)[C@@H]1[C@H](O)[C@@H](C(=O)O)C[C@H]1NC(=N)N` [PERAMIVIR ANHYDROUS], the inhibition entry in assay [2] and in assay [5] was “Dose-dependent effect” in each case. For the same compound, the inhibition entry in assay [3] and in [6] was “Active” in each case. In addition, the 50% inhibitory concentration (IC50) was 0.00086 µM in assay [4] and 0.0034 µM in assay [1]. The Ki in assay [1] was determined as 0.00083 µM.
As for `CCC(CC)[C@H](NC(C)=O)[C@@H]1[C@H](O)[C@@H](C(=O)O)C[C@H]1N`, the IC50 is 0.0022 µM in assay [7], 0.0073 µM in assay [4] and 0.0177 µM in assay [1]. In addition, the inhibition result in assay [2] and in assay [5] was “Dose-dependent effect” throughout. The inhibition entry in assay [8] and in assay [9] was “Active” in each case. For the same compound, the Ki in assay [1] was 0.0075 µM.
Regarding `CCOC(=O)C1=C[C@@H](OC(CC)CC)[C@H](NC(C)=O)[C@@H](NC(=N)N)C1`, in [10], the IC50 worked out at 0.0005 µM.
Take `CCOC(=O)C1=C[C@@H](OC(CC)CC)[C@H](NC(C)=O)[C@@H](N)C1` [OSELTAMIVIR]: the IC50 in assay [10] worked out at 0.001 µM.
Regarding `N[C@H]1CC[C@@](O)(C(=O)O)C1`, the IC50 in [1] worked out at 37000 µM.
